In the library only some 1.9% were active in any assay of this set; here they are far more common.
LEDGF integ inh: blocks HIV-1 LEDGF/p75-dependent DNA integration. TR-FRET IN-LEDGF/p75 DNA integration, Eu/Cy5. inhibition, % at 3.7 µM. 370,000 tested, 0.64% active. AID 743269;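 active = inhibition above the screen-wide mean plus 3 SD, cut at about 13% in these data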;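 note: signal is the Cy5 over europium emission ratio at 671 and 618 nm; 0% = plate median of compound wells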
TDP2 inh: blocks human TDP2 phosphodiesterase activity; recombinant TDP2, T5PNP hydrolysis, p-nitrophenol absorbance 415 nm; inhibition, % at 12.8 µM; 370,000 tested, 0.34% active; AID 720702;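 active = inhibition above the mean of all tested compounds plus 3 SD, set per campaign, cut at about 25% in these data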;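 note: 0% = DMSO with enzyme and 100% = buffer with substrate but no TDP2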
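System – recombinant human TDP2 · Quantity – TDP2 enzyme at 120 nM final · Doses – single concentration, 12.8 µM nominal, with 1% DMSO · Incubation – 2 h at 37 °C · Measured by – epi absorbance of p-nitrophenol freed from T5PNP by hydrolysis · Read-out – % inhibition relative to enzyme-containing and enzyme-free wells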
MBD2 inh: inhibitors of human MBD2 binding to methylated oligonucleotide. TR-FRET. inhibition, % at 4.4 µM. 370,000 tested, 0.31% active. AID 686964; in the data active = inhibition above about 13%
Target sequence (Q9UBB5 whole entry, looked up): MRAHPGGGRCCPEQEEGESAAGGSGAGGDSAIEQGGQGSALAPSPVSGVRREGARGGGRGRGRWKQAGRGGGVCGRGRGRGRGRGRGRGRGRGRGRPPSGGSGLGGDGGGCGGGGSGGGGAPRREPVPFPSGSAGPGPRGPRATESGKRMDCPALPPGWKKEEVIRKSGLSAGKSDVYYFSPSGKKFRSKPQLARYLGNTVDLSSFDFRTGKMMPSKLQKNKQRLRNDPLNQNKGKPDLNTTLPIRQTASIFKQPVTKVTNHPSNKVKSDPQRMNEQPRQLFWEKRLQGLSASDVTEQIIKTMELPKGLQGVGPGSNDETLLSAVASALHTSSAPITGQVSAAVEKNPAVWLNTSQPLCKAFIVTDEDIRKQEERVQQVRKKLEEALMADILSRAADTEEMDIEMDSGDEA
NSD2 HMT inh: blocks human histone methyltransferase NSD2 | O96028 | NSD2 peptide methylation, AlphaScreen, 120 min | inhibition, % at 12.5 µM | 310,000 tested, 0.54% active | AID 743445; in the data active = inhibition above about 50%
UHRF1 binding: blocks human UHRF1 binding to methylated DNA; UHRF1 binding to methylated oligo, TR-FRET; inhibition, % at 4.4 µM; 370,000 tested, 0.75% active; in the data active = inhibition above about 21%;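 note: UHRF1 SRA domain binding a hemimethylated CpG hairpin DNA probe; 0% = median of test compound wells and 100% = reference inhibitor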
CASP6 VEID inh: blocks human caspase-6 cleavage activity; P55212; 350,000 tested, 0.53% active; purified caspase-6, Z-VEID-R110 cleavage fluorescence; AID 686996; inhibition, % at 12.5 µM;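 active = mean inhibition across replicates at least about 35%, with every replicate also reaching that limit, limit read from the data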;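 note: 0% = median of neutral control wells and 100% = no fluorescence left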
UHRF1 DNA bind: counter-screen for MBD2 inhibitors: human UHRF1 methylated DNA binding inhibitors | inhibition, % at 4.4 µM | shares compounds with MBD2 inh | AID 720530 | UHRF1 binding to methylated oligonucleotide, TR-FRET | 1,000 tested, 25% active; in the data active = inhibition above about 21%;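 note: UHRF1 SRA domain binding a labeled hemimethylated CpG hairpin DNA; 0% = vehicle only and 100% = reference inhibitor with vehicle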
MBD2 confirm: confirmation of human MBD2-DBD methylated oligonucleotide binding inhibitors. AID 720531. 1,000 tested, 26% active. inhibition, % at 4.4 µM. shares compounds with MBD2 inh. TR-FRET MBD2-DBD binding to methylated oligonucleotide
CASP1 counter: blocks human caspase-1 in a selectivity counter-screen. purified caspase-1, Z-YVAD-R110 cleavage fluorescence. 100 tested, under 10 active. activity change, negative = inhibition, % at 35 µM. shares compounds with CASP6 VEID inh;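 active = compounds lowering fluorescence whose fitted half-maximal concentration is no more than twice their top tested dose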
TDP2 inh conf: confirmation of human TDP2 inhibitors; inhibition, % at 12.8 µM; recombinant human TDP2, absorbance read-out; 1,100 tested, 22% active; shares compounds with TDP2 inh; in the data active = inhibition above about 25%;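 note: 0% = vehicle with enzyme and 100% = no enzyme buffer only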
IN multimer act: counter-screen for LEDGF/p75 integration inhibitors: HIV-1 integrase multimerization activators; shares compounds with LEDGF integ inh; TR-FRET HIV-1 integrase multimerization, biochemical; activation, % at 7.7 µM; 2,000 tested, 17% active; AID 1053131; in the data active = activation above about 8.9%
TRFRET interf: TR-FRET optical interference, LEDGF/p75 integration counter-screen. shares compounds with LEDGF integ inh. TR-FRET optical interference counterscreen, HIV-1 IN multimerization. inhibition, % at 7.7 µM. 2,000 tested, under 10 active. AID 1053135;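 active = inhibition above the mean over all tested compounds plus 3 SD, which no compound reached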;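 note: 0% = integrase with antibodies and DMSO and 100% = antibodies without integrase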
IN-LEDGF confirm: confirmation of HIV-1 LEDGF/p75-dependent integration inhibitors; shares compounds with LEDGF integ inh; TR-FRET LEDGF/p75-dependent HIV-1 integration, biochemical; inhibition, % at 3.7 µM; 2,000 tested, 36% active; AID 1053136
* hit, by the source's call; . = no result shown. Cut-off read from the data, not from the text of the source, unless noted: active = inhibition above about 14%; inactive = the rest.

SMILES	LEDGF integ inh	TDP2 inh	MBD2 inh	NSD2 HMT inh	UHRF1 binding	CASP6 VEID inh	UHRF1 DNA bind	MBD2 confirm	IN multimer act	TRFRET interf	IN-LEDGF confirm	others
Cc1cccc2c(N)c3c(nc12)CCCC3 (tested in a mixture with another compound)	0	5	-3	1	4	-1	.	.	.	.	.
O=C(c1ccc(C(F)(F)F)cc1)N1CCC(=O)N(C(COCc2ccc(Cl)cc2)Cc2ccccc2)CC1 (configuration not stated)	0	-5	-2	.	0	3	.	.	.	.	.
O=C(N/N=C/c1ccc(F)cc1)c1cc(-c2ccco2)nc2ccccc12	15*	1	19*	0	28*	.	52*	36*	24*	-118	48*
COc1ccc(S(=O)(=O)/N=C2/NC(=O)/C(=C/c3ccco3)S2)cc1	39*	10	22*	26	76*	62*	19	3	1	-6	12
Cc1ccc(/C=C/C(=O)NCc2ccco2)o1	37*	14	14*	13	54*	.	48*	17*	13*	-66	60*
Cc1onc(-c2ccccc2Cl)c1C(=O)NCc1ccco1	44*	-6	26*	1	41*	6	19	14*	10*	-50	30*
O=C(Nc1ccc2c(c1)OCO2)c1cccc(F)c1	1	2	5	-1	0	.	.	.	.	.	.
Cc1n[nH]c(=S)n(NC(=O)/C=C/C(=O)Nn2c(=S)[nH]nc(C)c2=O)c1=O	14*	2	15*	8	41*	17	16	9	8	-42	29*
O=C(C[C@@H]1C=C[C@@H](NC(=O)CN2CCOCC2)[C@@H](CO)O1)NCCc1ccccc1	.	.	.	.	.	0	.	.	.	.	.
C=C(C)C(=O)Nc1cccc(C2=NOC3(C2)C[C@@H](C(N)=O)N(C(=O)C2(C)CC2)C3)c1 (some centres not stated)	36*	1	55*	.	92*	.	94*	79*	93*	-334	60*
O=c1cc2c(=O)oc3cc(O)c(O)oc3c2c(O)c1O	89*	-2	95*	.	97*	95*	92*	109*	80*	-286	91*	CASP1 counter=-8
O=C(Nc1cc2c(oc1=O)CCCC2=O)c1ccc(Cl)cc1	17*	10	16*	29	41*	.	29*	16*	7	-26	22*
CC(C)OP(=O)(c1ccc(N(C)C)cc1)C(O)c1ccccc1F (configuration not stated)	-2	8	3	0	2	.	.	.	.	.	.
COc1ccc(-c2cc(=O)[nH][nH]2)cc1OC	42*	87*	16*	6	17	.	3	0	1	-3	7	TDP2 inh conf=17
CC(C)NC(=O)Nc1ccc2c(c1)CC(=O)N([C@@H](C)CO)C[C@H](C)[C@H](CN(C)Cc1ccc(C(=O)Nc3ccccc3N)cc1)O2	.	.	.	.	.	4	.	.	.	.	.
CCCC(=O)Nc1ccc2c(c1)C(=O)N(C)C[C@@H](OC)[C@@H](C)CN(C(C)=O)[C@@H](C)CO2	.	.	.	.	.	1	.	.	.	.	.
Cc1ccc(S(=O)(=O)Nc2ccc3c(c2)C(=O)N([C@@H](C)CO)C[C@@H](C)[C@H](CN(C)C(=O)CCC(F)(F)F)OCCCC[C@@H](C)O3)cc1	.	.	.	.	.	2	.	.	.	.	.

Assay outcomes: PubChem BioAssay, several laboratories
